We go through two molecules from ChEMBL document CHEMBL3997791, “Nanomolar-Potency Aminophenyl-1,3,5-triazine Activators of the Cystic Fibrosis Transmembrane Conductance Regulator (CFTR) Chloride Channel for Prosecretory Therapy of Dry Eye Diseases” (J Med Chem, 2017).

Data set [1] is filed under the species Homo sapiens. The data set is described as follows: Inhibition of potassium channel in human primary bronchial epithelial cells assessed as effect on short-circuit current at 10 uM after 10 mins by voltage clamp method. In outline: (§1)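 Primary human bronchial epithelial cells grown at air-liquid interface, mounted in Ussing chambers in symmetrical HCO3−-buffered solutions (95% O2/5% CO2, 37 °C), with Ag/AgCl electrodes. After 10 min preincubation with 10 µM compound, sequential additions were 20 µM amiloride, 20 µM forskolin, 10 µM CFTRinh-172 and 100 µM ATP. Traces represent two to four experiment sets.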

For data set [2], the species on record is Homo sapiens. The data set is described as follows: Inhibition of ENaC in human primary bronchial epithelial cells assessed as effect on short-circuit current at 10 uM after 10 mins by voltage clamp method. In outline: as §1
The subject of data set [3] is HT-29. The data set is described as follows: Inhibition of iodide influx in human HT-29 cells expressing YFP at 10 uM measured after 10 mins for 2 to 12 sec in presence of ATP by fluorescence assay. Type of data set: functional, cell-based. In outline: (§2)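 HT-29 cells expressing YFP halide sensor, 10 μM compound, for non-TMEM16A calcium-activated chloride channel. Plate reader fluorescence quenching after iodide addition (activation) or iodide plus ATP addition (inhibition); initial rate of iodide influx computed as linear measure of channel function. Representative of two to four experiment sets.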

Data set [4] relates to HT-29. Put plainly: Increase of iodide influx in human HT-29 cells expressing YFP at 10 uM measured after 10 mins for 2 to 12 sec by fluorescence assay. It is filed as functional, cell-based. The essentials:
as §2

The species named for data set [5] is Homo sapiens. The data set is described as follows: Inhibition of calcium-activated chloride channel in human primary bronchial epithelial cells assessed as inhibition of ATP-induced short-circuit current at 10 uM preincubated for 10 mins followed by ATP addition by voltage clamp method. The essentials:
as §1

Data set [6] can be described thus: Elevation of cAMP level in Fischer rat thyroid cells co-expressing YFP and human CFTR at 10 uM incubated for 10 mins by immunoassay. It is filed as ADME, cell-based. As to conditions: thyroid cell. In outline:
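FRT cells expressing wild-type CFTR in 12-well plates, PBS-washed, incubated 10 min with 10 μM compound without or with 90 nM forskolin; references were forskolin alone (90 nM, 20 μM) and 20 μM forskolin + 100 μM IBMX. Lysates assayed for cAMP by immunoassay; mean ± SEM, n = 4.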
On the technique in general: Changes in cAMP serve as a functional read-out for many G protein-coupled receptors.

The species named for data set [7] is Homo sapiens. Put plainly: Inhibition of sodium/potassium pump in human primary bronchial epithelial cells assessed as effect on short-circuit current at 10 uM after 10 mins by voltage clamp method. In outline: as §1
Data set [8] has as its target T1, Solute carrier family 12 member 2 (Homo sapiens) (UniProt P55011).
T1 sequence (whole entry): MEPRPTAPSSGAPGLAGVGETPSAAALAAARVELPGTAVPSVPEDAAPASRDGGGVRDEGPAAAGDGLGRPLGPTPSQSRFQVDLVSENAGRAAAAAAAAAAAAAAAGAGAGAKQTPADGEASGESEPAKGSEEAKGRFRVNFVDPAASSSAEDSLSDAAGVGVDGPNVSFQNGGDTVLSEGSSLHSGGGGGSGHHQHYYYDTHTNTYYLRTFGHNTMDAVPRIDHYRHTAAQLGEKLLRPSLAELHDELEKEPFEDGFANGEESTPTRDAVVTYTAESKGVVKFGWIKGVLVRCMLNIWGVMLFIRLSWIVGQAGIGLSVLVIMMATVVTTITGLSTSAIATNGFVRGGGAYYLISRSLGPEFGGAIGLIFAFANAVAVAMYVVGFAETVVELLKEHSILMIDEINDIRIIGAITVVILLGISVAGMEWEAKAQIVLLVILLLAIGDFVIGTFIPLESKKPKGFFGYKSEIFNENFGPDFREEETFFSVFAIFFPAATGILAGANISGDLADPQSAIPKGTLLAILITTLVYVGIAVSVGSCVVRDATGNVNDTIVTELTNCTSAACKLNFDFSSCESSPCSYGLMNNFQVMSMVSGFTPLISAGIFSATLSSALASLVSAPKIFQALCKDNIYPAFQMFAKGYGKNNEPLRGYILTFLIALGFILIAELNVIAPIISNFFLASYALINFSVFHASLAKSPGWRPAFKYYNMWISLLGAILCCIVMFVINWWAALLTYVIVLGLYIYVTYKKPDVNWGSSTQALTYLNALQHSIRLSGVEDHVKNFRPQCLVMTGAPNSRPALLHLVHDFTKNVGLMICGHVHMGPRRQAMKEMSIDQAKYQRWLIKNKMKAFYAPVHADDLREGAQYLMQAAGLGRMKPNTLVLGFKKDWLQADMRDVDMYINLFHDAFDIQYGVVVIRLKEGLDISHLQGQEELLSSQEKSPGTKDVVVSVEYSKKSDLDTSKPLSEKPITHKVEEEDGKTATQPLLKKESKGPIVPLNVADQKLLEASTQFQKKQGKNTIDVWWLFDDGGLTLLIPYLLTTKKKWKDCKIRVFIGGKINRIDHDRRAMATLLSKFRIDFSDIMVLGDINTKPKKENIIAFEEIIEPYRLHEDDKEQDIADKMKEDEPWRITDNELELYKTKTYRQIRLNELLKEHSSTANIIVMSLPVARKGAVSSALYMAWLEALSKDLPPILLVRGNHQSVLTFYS
Put plainly: Inhibition of NKCC1 in human primary bronchial epithelial cells assessed as effect on short-circuit current at 10 uM after 10 mins by voltage clamp method. In outline:
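Primary human bronchial epithelial cultures (air-liquid interface) in Ussing chambers, symmetrical HCO3−-buffered solutions, 95% O2/5% CO2, 37 °C. After 10 min preincubation with 10 μM compound, sequential 20 μM amiloride, 20 μM forskolin, 10 μM CFTRinh-172, 100 μM ATP; short-circuit current recorded under voltage clamp.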

The nature of data set [9]: Cytotoxicity against Fischer rat thyroid cells assessed as effect on cell survival up to 10 uM after 8 hrs by alamar blue assay. Type of data set: cell-based. The essentials: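 FRT cells cultured overnight, then incubated 8 h with compound up to 10 μM; 33% DMSO as positive control. Viability read by Alamar Blue; mean ± SEM, n = 8.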

Active and inactive are the calls of the source. The calls are words filed in the database; no cut-off is given here.

For `CNc1nc(Nc2ccccc2)nc(OCC(F)(F)C(F)F)n1`, the inhibition entry (in the data set listed under Homo sapiens [1]; in the data set filed under Homo sapiens [2]; in the data set on HT-29 [3]; in the data set listed under Homo sapiens [5]; in the data set filed under Homo sapiens [7]; in data set [8]) was “inactive” throughout. Besides, the result with HT-29 [4] was inactive. Also, the Activity entry in data set [6] and in data set [9] was “Non-Toxic” in each case.

For the molecule `CCN(CC)c1nc(Nc2ccc3ncsc3c2)nc(OC(C(F)(F)F)C(F)(F)F)n1`, the inhibition result (in the data set filed under Homo sapiens [1]; in the data set filed under Homo sapiens [2]; with HT-29 [3]; in the data set filed under Homo sapiens [5]; in the data set filed under Homo sapiens [7]; in data set [8]) was “inactive” each time. Besides, the outcome in the data set with HT-29 [4] was inactive. Also, the Activity result in data set [6] and in [9] was “Non-Toxic” in each case.
